Rows were chosen to be rich in hits. Some 1.7% of all compounds tested hit in one or more screens of this group.
SUMO1 PPI mod: modulators of human SUMO1-mediated protein-protein interactions; SUMO1 binding to a labelled peptide, TR-FRET, 1 h; inhibition, % at 20 µM; hit rate 0.33% among 360,000; AID 602429; P63165; in the data active = inhibition above about 37%
Target sequence (P63165 whole entry, looked up): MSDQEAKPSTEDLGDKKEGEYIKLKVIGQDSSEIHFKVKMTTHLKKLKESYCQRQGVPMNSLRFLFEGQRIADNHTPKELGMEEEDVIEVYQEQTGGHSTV
Scp1 inh: blocks human Scp-1 phosphatase activity. Recombinant Scp1, phosphopeptide, malachite green phosphate absorbance. hit rate 0.88% among 340,000. inhibition, % at 20 µM. AID 493091. Q9GZU7;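 active = inhibition above about 50% at 20 µM, limit read from the data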;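 also: plate controls were DMSO wells with enzyme for no effect and wells lacking enzyme for full effect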
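Test system – truncated SCP-1 phosphatase (76-261aa) · Reagent – Phosphorylated 17-residue peptide substrate · Incubation – 45 min room-temperature reaction, 5 min colour, 30 min stabiliser · Detection – colorimetric phosphate reagent with accelerator and stabiliser, absorbance at 630 nm · Measure – % inhibition at 20 µM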
LMPTP inh: LMPTP (human) inhibition; P24666; recombinant LMPTP-A, OMFP fluorogenic substrate, fluorescence intensity; inhibition, % at 20 µM; hit rate 0.22% among 360,000; AID 651560;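 active = compounds that cut the enzyme signal by at least half of the control window in the single-dose screen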;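 also: plate controls were DMSO wells with enzyme plus substrate for no effect and substrate without enzyme for full effect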
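Test system – LMPTP-A enzyme · Amount – LMPTP-A at 0.625 nM final in the reaction · Buffer or medium – Bis-Tris pH 6.0, DTT, detergent · Reagent – OMFP 400 µM · Doses – single 20 µM dose · Schedule – reaction 50 min, room temperature, dark · Detection – fluorescence intensity of OMFP turnover product · Evaluation – percent inhibition versus substrate-only and uninhibited controls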
STEP inh: blocks human striatal-enriched tyrosine phosphatase. P54829. recombinant STEP, OMFP fluorogenic substrate, fluorescence. inhibition, % at 20 µM. hit rate 0.25% among 360,000. AID 588621;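 active = inhibition at 20 µM, scaled per plate between control wells, above about 37%, limit read from the data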;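 also: 0% = DMSO with enzyme and substrate and 100% = substrate only without enzyme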
Target sequence (P54829 whole entry, looked up): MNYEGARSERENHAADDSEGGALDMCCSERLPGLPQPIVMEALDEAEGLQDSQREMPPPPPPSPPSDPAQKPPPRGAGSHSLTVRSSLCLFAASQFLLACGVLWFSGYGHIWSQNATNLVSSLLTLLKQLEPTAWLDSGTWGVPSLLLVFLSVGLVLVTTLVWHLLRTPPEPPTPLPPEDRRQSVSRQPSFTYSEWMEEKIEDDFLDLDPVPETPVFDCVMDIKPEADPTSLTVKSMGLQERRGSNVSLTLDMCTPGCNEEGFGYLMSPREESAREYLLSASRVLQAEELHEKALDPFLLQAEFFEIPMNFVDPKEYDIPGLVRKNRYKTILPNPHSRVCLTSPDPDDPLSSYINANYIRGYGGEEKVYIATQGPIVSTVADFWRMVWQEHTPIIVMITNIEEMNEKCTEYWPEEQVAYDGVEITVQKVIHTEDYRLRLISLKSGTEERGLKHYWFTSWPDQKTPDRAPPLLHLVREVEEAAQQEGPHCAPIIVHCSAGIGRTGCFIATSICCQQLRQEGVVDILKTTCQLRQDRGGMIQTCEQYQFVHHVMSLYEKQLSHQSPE
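Material: STEP (striatal-enriched tyrosine phosphatase) enzyme, cell-free; Compound dosing: 20 µM single dose in 1% DMSO; Technique: fluorescence read at 480 nm ex / 540 nm em; Times: reaction 20 min, ambient temperature; Medium: 50 mM Bis-Tris pH 6.0 with 2.5 mM DTT and 0.005% Tween 20; Also added: OMFP at 25 µM.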
DSG3 Ab inh: human desmoglein-3 autoantibody binding inhibition; P32926; DSG3-coupled beads, scFv-anti-DSG3-GFP binding, flow cytometry; active compounds read low; binding (percent of control), % at 10 µM; hit rate 0.48% among 310,000; AID 588358;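 active = binding more than 3 SD below its plate's average and above zero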;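 also: hits lower antibody fragment binding to DSG3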
Scp-1 conf: confirmation of human Scp-1 phosphatase inhibitors | shares compounds with Scp1 inh | recombinant SCP-1 catalytic domain, phosphate release, malachite green absorbance | inhibition, % at 20 µM | hit rate 61% among 2,500;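 also: plate controls were DMSO with enzyme for no effect and buffer wells lacking enzyme for full effect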
Scp-1 MG ctr: interferes with malachite green readout, flagging false Scp-1 hits; shares compounds with Scp1 inh; Colorimetric interference counterscreen, malachite green absorbance 630 nm; apparent inhibition (interference), % at 20 µM; 2,500 tested, under 10 active; AID 540313;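 also: compounds added after enzyme reaction finished so only phosphate colour detection is probed; plate controls were DMSO wells with completed Scp-1 reaction for no effect and substrate wells lacking enzyme for full effect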
Scp1 DSF: binds human Scp-1, shifting its melting temperature; shares compounds with Scp1 inh; Recombinant SCP1, Sypro Orange thermal shift Tm; thermal shift relative to vanadate control, % at 40 µM; hit rate 25% among 1,500; AID 540329;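 active = substances whose mean melting-temperature shift, as a percentage of the reference inhibitor's shift, reaches about 5.3%, limit read from the data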;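 also: 0% = Tm of DMSO wells and 100% = Tm with sodium orthovanadate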
* hit, by the source's call; . = not tested or not shown.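 The calls were made as follows, unless noted: active = inhibition of at least 30% at 20 µM; inactive = the rest.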

SMILES | SUMO1 PPI mod | Scp1 inh | LMPTP inh | STEP inh | DSG3 Ab inh | Scp-1 conf | Scp-1 MG ctr | others
O=C(COC(=O)c1ccc(F)c(S(=O)(=O)N2CCOCC2)c1)NC1CC1 | -2 | -10 | -2 | 1 | . | . | .
CCCCc1ccc(NC(=O)c2cnccn2)cc1 | 2 | -1 | 0 | 0 | 117 | . | .
Cc1ccc2nc(SCC(=O)N(CC(C)C)c3c(N)n(Cc4ccccc4)c(=O)[nH]c3=O)[nH]c2c1 | 0 | 88* | 1 | 3 | 100 | -1 | -4
CC(=O)Oc1ccc(/C=C(\NC(=O)c2ccco2)C(=O)NCc2ccccc2)cc1 | -6 | 54* | 0 | -1 | 112 | -6 | -6
CCN(c1ccccc1)S(=O)(=O)c1ccc(C(=O)NCc2ccco2)cc1 | -2 | -10 | -1 | 0 | 104 | . | .
Clc1ccccc1-c1cc2nc(NCc3ccco3)ccn2n1 | 4 | . | 2 | -3 | . | . | .
O=[N+]([O-])c1ccc(/C=N/Nc2ncc(-c3ccccc3)cn2)cc1 | -6 | 68* | 23 | 22 | 109 | 28 | -8
CC(C)(C)OC(=O)C[C@H]1C/C=C\C[C@H](CC(=O)N(CCO)Cc2ccccc2)C(=O)N[C@@H](Cc2ccccc2)COC1=O | 1 | -6 | 1 | 0 | 103 | . | .
CC(=O)Nc1ccc(NC(=O)CSc2ccc(-c3cccnc3)nn2)cc1 | 4 | -6 | 0 | -2 | 100 | . | .
C=CCOc1ccc(/C=C\c2nc(O)c([N+](=O)[O-])c(=O)[nH]2)cc1OCC | 7 | 99* | 1 | 6 | 104 | 45* | -14 | Scp1 DSF=4
COc1cc(NC(=O)c2cccc(S(=O)(=O)N3CCCCC3)c2)cc(OC)c1OC | 5 | 0 | 2 | 0 | 103 | . | .
CCOC(=O)c1nc2sc3c(c2c(=O)[nH]1)CCCC3 | 0 | 6 | 1 | 4 | 112 | . | .
CC1(c2nnnn2Cc2ccccc2)CCC(=O)N1c1ccc(N2CCOCC2)cc1 (stereo not given) | -2 | . | 0 | . | . | . | .
Cc1ccc(S(=O)(=O)N2CCOCC2)cc1C(=O)N(Cc1nnc(-c2ccccc2Cl)o1)C1CC1 | 1 | -14 | -1 | -1 | . | . | .
CC1(C)OC(=O)C(=Cc2ccc(-c3ccc(Cl)c(C(=O)O)c3)o2)C(=O)O1 | 18 | 57* | 1 | 8 | 83 | 57* | -9 | Scp1 DSF=-10
CCc1ccc(NC(=O)CCc2c(C)nn(-c3ccc(N4CCCCC4)nn3)c2C)cc1 | -5 | 0 | 1 | 0 | 100 | . | .
O=C(COc1ccc(/C=N/NS(=O)(=O)c2ccccc2)cc1)Nc1ccccc1 | -1 | -4 | 1 | 0 | 93 | . | .
CCn1c(=O)n(CC)c2cc(N3CCCC3)c(NC(=O)c3cccc(Cl)c3)cc21 | 0 | -9 | 0 | -1 | 100 | . | .
C/C(=N\NC(=O)c1cccc2ccccc12)c1ccccn1 | -3 | -14 | 0 | 4 | 115 | . | .
c1ccc2[nH]c(NCCCN3CCOCC3)nc2c1 | 5 | -3 | -1 | -1 | 101 | . | .
Cc1ccc(CNC(=O)c2ccc3c(=O)c(O)c(-c4ccc(C)cc4)[nH]c3c2)cc1 | -3 | 56* | -4 | 2 | 99 | 51* | -10 | Scp1 DSF=-5
CN(C)C(=O)c1ccc(NC(=O)c2cc(-c3ccco3)nc3ccccc23)cc1 | -12 | 66* | 12 | 13 | . | 58* | -5 | Scp1 DSF=5
O=C1C=C(c2ccc(Oc3ccccc3)cc2)C[C@@H](c2ccc3c(c2)OCO3)C1 | -2 | -18 | 6 | 0 | 106 | . | .
NS(=O)(=O)c1ccc(CCNC(=O)CCS(=O)(=O)c2ccc(Br)cc2)cc1 | 75* | 96* | 0 | 6 | 95 | 66* | -16 | Scp1 DSF=-25
CCCCn1c(-c2ccco2)nc2oc3ccccc3c(=O)c2c1=O | -23 | 62* | 0 | -4 | . | 1 | -11
SMILES | SUMO1 PPI mod | Scp1 inh | LMPTP inh | STEP inh | DSG3 Ab inh | Scp-1 conf | Scp-1 MG ctr | others
COc1cccc(NS(=O)(=O)c2cc3c(cc2C)N(C(C)=O)CCO3)c1 | -1 | 87* | -1 | 2 | 98 | -24 | -20
COc1ccc(CN2CCN(c3nc4ccccc4s3)CC2)cc1 | -2 | -6 | -1 | -2 | 105 | . | .
C/C(CC(=O)Nc1ccc(Cl)c(Cl)c1)=N\NC(N)=S | 0 | -12 | -2 | -3 | . | . | .
NS(=O)(=O)c1ccc(CCNC(=O)c2cccc([N+](=O)[O-])c2)cc1 | -16 | 3 | 1 | -4 | 96 | . | .
CCCN(CCC)CCNC(=O)c1cc2c(=O)n(C)c3ccccc3c2n1C | 5 | 90* | 2 | 1 | 110 | -8 | -8
O=C(O)c1cc2c(ccc3ccccc32)oc1=O | -6 | . | -1 | 3 | 96 | . | .
O=C(CN1C(=O)C2CCCCC2C1=O)Nc1ccccc1N1CCCC1 (stereo not given) | -1 | 62* | 1 | 1 | 99 | -15 | -12
CCc1ccc(NC(=O)CC2C(=O)NCCN2C(=O)c2ccc(F)cc2)cc1 (stereo not given) | -2 | 10 | 0 | -5 | 102 | -17 | -17
Cc1cccc2cc(/C=N/NC(=O)c3ccccc3O)c(Cl)nc12 | 2 | 95* | 12 | 4 | 109 | 73* | -19 | Scp1 DSF=4
Fc1ccc2cnc(-c3ccccc3)c(-c3cc(C(F)(F)F)cc(C(F)(F)F)c3)c2c1 | 9 | 58* | 4 | 3 | 105 | 22 | -9
COC(=O)c1ccc(-c2c(-c3ccccc3)ncc3cc(F)ccc23)cc1 | 1 | 53* | 2 | -2 | 100 | -6 | -4
C=C(C)C(=O)Nc1cccc(C2=NOC3(C2)C[C@H](C(N)=O)N(C(=O)c2ccccc2)C3)c1 (stereo not given in full) | 36 | 88* | 1 | 0 | 104 | 65* | 1 | Scp1 DSF=4
CSc1ccccc1NC(=O)CN(C)CC(=O)c1[nH]c(C)c(C(C)=O)c1C | -4 | 101* | -1 | -1 | 121 | -19 | -24
COc1cc(/C=C2/C(=O)NN(c3ccc(C)c(Cl)c3)C2=O)cc([N+](=O)[O-])c1O | -1 | 61* | 2 | 86* | 153 | 74* | -15 | Scp1 DSF=569*
CC(C)(C)c1ccc(-c2noc(CNC(=O)c3ccco3)n2)cc1 | 3 | -7 | 2 | -1 | 95 | . | .
Cc1cccc(OCC(=O)Oc2ccc(Cl)cc2)c1 | 6 | -14 | 1 | 2 | . | . | .
